Screens from PubChem BioAssay.
FN deposition inh = inhibitors of fibronectin matrix deposition, primary screen, AH1F cells, Alexa488-fibronectin fluorescence, plate reader | AH1F fibroblasts, overnight | inhibition, % at 12.6 µM | hit rate 0.086% among 350,000 | AID 743247, 2014;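 active = mean inhibition across replicates of 30% or more, regardless of how many single replicates reach that level; inconclusive = mean under 30% yet at least half of replicates reach 30%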;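 note: positive control wells lacked labelled fibronectin entirely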
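material = AH1F fibroblast monolayer depositing Alexa488-labelled fibronectin into matrix | amount = 10000 AH1F cells/well | buffer or medium = DMEM plus 2% serum, read in PBS | incubation = 1 h cell adhesion before compound, then overnight fibronectin incubation | detection = fluorescence at 485 nm excitation, 525 nm emission | evaluation = percent inhibition as loss of matrix-bound fibronectin fluorescence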
HIV Env fusion = inhibitors of HIV-1 Env-driven cell-cell fusion, primary screen, HeLa-JRFL effector, CEM21 target cells, luciferase | inhibition, % at 12.3 µM | hit rate 1.1% among 360,000;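 active = mean replicate inhibition score of at least 50 and every replicate individually at or above 50; inconclusive = only one of the two criteria met; inactive = mean below 50 and not all replicates reaching 50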;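 note: 0% = plate neutral controls and 100% = maraviroc near 300 nM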
EWS-Fli block = EWS/Fli-driven NR0B1 reporter inhibitors, primary screen, A673 cells, NR0B1 luciferase, luminescence, MLPCN library | viability-normalised | AID 651661, 2012 | hit rate 0.67% among 350,000 | inhibition, % at 12.6 µM;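 active = mean inhibition of at least 50% after viability correction, with every replicate also passing that limit; inconclusive = mean reaches 50% but only one of two replicates passes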;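 note: firefly luciferase signal divided by Alamar Blue viability fluorescence both relative to DMSO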
PAX8 reporter = inhibitors of PAX8-driven TPO luciferase reporter, primary screen, RMG-I cells, single concentration; inhibition, % at 12.6 µM; AID 652154, 2013; hit rate 1.2% among 360,000; SteadyGlo, 24 h;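 active = mean replicate inhibition at least 60% with every replicate also reaching 60%; inconclusive = only one of the two criteria is met; inactive = mean below 60% and not all replicates reaching 60%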;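 note: luciferase light reporting Pax8 driven TPO promoter activity; plate controls were median of neutral control wells for no effect and mitoxantrone controls for full effect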
MLL AF4-AF9 inh = inhibitors of AF4 peptide binding to AF9, primary screen, biochemical, AlphaScreen, biotin-AF4 peptide, FLAG-AF9, single point | Protein AF-9 (Homo sapiens), P42568 | hit rate 0.47% among 350,000 | AID 651704, 2012 | inhibition, % at 10 µM;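 active = every replicate reaching a set inhibition limit, whatever the replicate mean, cut at about 25% in these data; inconclusive = mean inhibition reaches that limit but some replicates miss it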;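 note: 0% = plate neutral control median and 100% = total signal loss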
Target sequence (P42568 whole entry, looked up): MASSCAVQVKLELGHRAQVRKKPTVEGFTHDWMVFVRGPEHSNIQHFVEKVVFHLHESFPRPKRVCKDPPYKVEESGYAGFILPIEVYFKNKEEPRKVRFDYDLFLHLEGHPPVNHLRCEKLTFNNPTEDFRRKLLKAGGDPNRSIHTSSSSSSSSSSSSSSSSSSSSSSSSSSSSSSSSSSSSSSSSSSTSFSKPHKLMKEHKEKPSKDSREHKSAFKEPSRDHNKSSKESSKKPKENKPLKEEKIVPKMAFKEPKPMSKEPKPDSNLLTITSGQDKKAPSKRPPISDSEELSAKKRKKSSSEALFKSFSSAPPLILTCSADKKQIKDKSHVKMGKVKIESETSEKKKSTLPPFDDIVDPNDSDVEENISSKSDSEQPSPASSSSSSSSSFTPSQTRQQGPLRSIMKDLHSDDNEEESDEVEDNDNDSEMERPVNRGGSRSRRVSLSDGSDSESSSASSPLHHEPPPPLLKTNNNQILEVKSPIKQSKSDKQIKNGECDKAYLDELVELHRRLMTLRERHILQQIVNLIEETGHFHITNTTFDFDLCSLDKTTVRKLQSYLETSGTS
N-glyco inh = increase of ERlucT glycosylation luciferase signal, primary screen, N-linked glycosylation inhibitor project, D54 ERlucT cells, luminescence, set 2. D54 ERlucT glycosylation luciferase reporter, 24 h; percent of 100 nM tunicamycin response. AID 588692, 2011. hit rate 0.23% among 360,000. reporter increase, % at 12.5 µM;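 active = mean luciferase reporter signal, scaled so untreated is 0 and the glycosylation-blocking control 100, at or above a set limit in every replicate; inconclusive = mean reaches the limit but not every replicate does; inactive = mean below the limit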;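 note: luciferase carries N-glycosylation sites so blocking glycosylation raises the light; 0% = median of neutral control wells and 100% = median of 100 nM tunicamycin wells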
Numbers without * were called inactive; ? = inconclusive; · = no result shown; [ ] = remark or other dose. Sampled rows, rich in hits. Any-hit rate of the full collection: about 2.5%.

SMILES	FN deposition inh	HIV Env fusion	EWS-Fli block	PAX8 reporter	MLL AF4-AF9 inh	N-glyco inh
CC(=O)Nc1ccc(NC(=O)CSc2nnc(-c3ccco3)o2)cc1	3.1	-12.0	-2.8	8.9	-8.0	0.9
C[C@H](CO)N1C[C@H](C)[C@H](CN(C)Cc2ccc(C(F)(F)F)cc2)OCCCC[C@H](C)Oc2ccc(NC(=O)Nc3ccc(C(F)(F)F)cc3)cc2C1=O	-5.7	65.7*[16.7 µM]	-4.8	15.3	·	·
CCOc1cc(N2CCOCC2)c(OCC)cc1NC(=O)C(C)Oc1ccccc1 (stereo not given)	·	-17.7	-3.1	17.8	29.4*	0.0
COc1ccc2c3c(n(C)c2c1)[C@H](CO)N(Cc1ccncc1)CC31CCN(C(=O)C2CCC2)CC1	·	·	10.8	-16.4	-3.9	·
CCOC(=O)c1cnc2ccc(OC)cc2c1Nc1ccc(N2CCN(C)CC2)cc1	5.1	12.5	-1.3	18.9	41.1*	2.7
Oc1ccc(C[C@H]2CN([C@@H](Cc3ccccc3)CN3CCC[C@@H]3CN3C(=S)NC[C@@H]3Cc3ccccc3)C(=S)N2CC2CCCCC2)cc1	·	6.9	7.6	13.1	5.3	-11.3
CN1CCN(C(=O)CCCN2C(=O)/C(=C/c3ccccc3)SC2=S)CC1	5.4	-16.8	-26.8	7.6	17.6	5.6
Cn1c(=O)n(C)c2cc([N+](=O)[O-])c(N3CCN(C(=O)c4ccccc4Cl)CC3)cc21	10.4	89.6*	·	·	·	5.6
CC(=C/c1ccccc1)/C=N/n1c(C)n[nH]c1=S	-11.0	59.2*	-21.6	-88.3	0.4	3.5
O=C(C[C@@H]1CC[C@@H](NC(=O)Nc2ccc(F)cc2)[C@H](CO)O1)NCc1ccccn1	-8.9	-4.6[16.7 µM]	7.5	-3.5	-1.2	·
OC(CNC1CCCc2ccccc21)COc1c(Cl)cccc1Cl (stereo not given)	42.0*	11.0	14.6	-0.6	3.4	-0.2
O=C(NCc1ccccc1)[C@H]1[C@H](CO)[C@H]2Cn3c(ccc(/C=C/c4ccccc4)c3=O)[C@@H]1N2CC1CC1	·	·	-0.1	18.1	-55.8	·
CN(C)CCCNc1c2c(nc3ccccc13)CCC2	12.4	2.4	20.6	2.3	8.3	29.8*
CN(C)CCCNC(=O)C[C@H]1CC[C@H]2[C@@H](COC[C@H](O)CN2S(=O)(=O)c2ccc(F)cc2)O1	-4.0	·	1.5	-6.8	-0.4	·
CCN1CCN(CCNC(=O)c2ccc3c(c2)N(Cc2ccc(F)cc2)C(=O)/C(=C/c2ccccc2)S3)CC1	8.4	4.1	-12.8	4.0	58.2*	-7.9
O=C(N/N=C/c1ccccc1)c1n[nH]c2c1CCCC2	-0.5	-57.5	-12.9	-15.4	-2.5	-8.3
O=C(Nc1cccc2ccccc12)c1ccc([N+](=O)[O-])o1	9.9	-13.7	34.3	69.3*	5.6	27.5*
COc1ccc2c3c(n(C)c2c1)[C@H](CO)N(C(=O)NC1CCCC1)CC31CN(C(C)=O)C1	·	·	·	·	0.8	·
CCCNC(=O)N[C@@H]1C=C[C@@H](CC(=O)NCCc2ccccc2)O[C@@H]1CO	-1.0	6.1[16.7 µM]	-0.6	-9.0	·	·
Cc1c(CCC(=O)NCC(=O)NCC(=O)O)c(=O)oc2cc3oc4c(c3cc12)CCCC4	4.1	-0.4	8.8	-3.9	1.0	0.4
CC(C)C#Cc1ccc2c(c1)O[C@H](CN(C)S(=O)(=O)c1cn(C)cn1)[C@@H](C)CN([C@H](C)CO)S2(=O)=O	-2.2	·	11.1	-23.7	-0.1	·
C[C@@H]1CCCCO[C@H](CN(C)C(=O)Cc2ccccc2)[C@H](C)CN([C@@H](C)CO)C(=O)c2cc(NC(=O)Nc3cccc4ccccc34)ccc2O1	·	4.2[16.7 µM]	7.4	53.5	-1.4	·
C[C@H]1CN([C@@H](C)CO)C(=O)Cc2cc(NS(=O)(=O)c3cccs3)ccc2O[C@H]1CN(C)CC1CC1	·	·	6.0	·	-1.9	·
Cc1ccc(C)c(N2CCN(CCCNC(=O)CCC(=O)N3CCOc4ccc(Cl)cc43)CC2)c1	-9.0	26.4	·	8.6	7.7	·
Cc1cccc(-c2ccc3[nH]c4c(c3c2)CCN2C[C@H]3[C@H](C)ON(C)[C@H]3C[C@@H]42)c1	·	-20.3	-5.0	1.1	39.2*	2.8
SMILES	FN deposition inh	HIV Env fusion	EWS-Fli block	PAX8 reporter	MLL AF4-AF9 inh	N-glyco inh
O=C(C1CCC(CNc2c(N3CCOCC3)c(=O)c2=O)CC1)N1CCN(c2ccccc2)CC1 (stereo not given)	-0.1	-14.2	-1.5	-17.5	40.4*	3.4
CCCC(=O)NC(c1ccc(C)cc1)c1ccc2cccnc2c1O (stereo not given)	·	·	·	·	·	-10.9
N#Cc1cccc(-c2ccc3c(c2)[C@@H]2[C@@H](CCN2S(=O)(=O)c2ccc(F)cc2)[C@@H](CO)N3)c1	20.8	·	1.7	75.8*	-0.7	·
COc1cc(C(=O)NCCOc2ccccc2)cc(OC)c1OC	-0.7	-13.9	-6.9	-42.1	-0.8	1.0
C[C@H]1CCCCO[C@H](CN(C)Cc2ccc(C(F)(F)F)cc2)[C@@H](C)CN([C@@H](C)CO)C(=O)c2cc(NC(=O)Nc3ccc(F)cc3)ccc2O1	3.1	57.6*[16.7 µM]	11.9	95.5*	3.4	·
CCCN(C)C[C@H]1Oc2cc(-c3ccncc3)ccc2S(=O)(=O)N([C@@H](C)CO)C[C@H]1C	-2.3	5.0[16.7 µM]	-1.4	·	-1.4	·
C[C@H](CO)N1C[C@H](C)[C@H](CN(C)Cc2ccc(Oc3ccccc3)cc2)Oc2ncc(-c3cncnc3)cc2C1=O	·	6.5[16.7 µM]	2.0	-4.5	4.1	·
COc1ccc(-c2nn(Cc3ccccc3)cc2C(=O)N2CCN(c3ccccn3)CC2)cc1OC	-8.5	-1.6	5.1	4.1	5.1	1.0
Cc1ccc(C)c(OCC(O)CN2CCN(CCN3C(=O)c4cccc5cccc(c45)C3=O)CC2)c1 (stereo not given)	-1.0	-111.7	19.5	12.5	8.7	57.0*
COCC(=O)OC1CCn2c1nc1c2C(=O)C(C)=C(NC(C)=O)C1=O (stereo not given)	1.2	28.9	14.2	115.3*	-6.8	-1.5
C[C@H](CO)N1C[C@H](C)[C@@H](CN(C)Cc2cncnc2)Oc2ncc(-c3cccc(C#N)c3)cc2C1=O	1.2	-11.0[16.7 µM]	-3.6	·	-1.7	·
Cc1ccc2c(c1)/C(=C/c1ccccc1)C(=O)N2	4.1	-16.4	-4.6	-17.0	-15.8	9.2
O=C(NCCN1CCOCC1)c1ccc(/C=C2\Sc3ccccc3N(Cc3ccccc3F)C2=O)cc1	21.6	3.2	2.9	-14.3	7.5	-2.8
CCCCNC(=O)N(O)C1N(/N=C/c2ccccc2F)C(=S)SC1(C)C (stereo not given)	4.2	81.4*	11.4	18.1	10.4	0.8
CNC[C@@H]1Oc2c(NS(=O)(=O)c3ccc(F)cc3)cccc2C(=O)N([C@H](C)CO)C[C@H]1C	·	1.4[16.7 µM]	11.2	-6.7	-0.8	·
